PGC1a acetyl inh = PGC1a acetylation modulation, inhibitor mode; U2OS PGC1a acetylation, AlphaScreen anti-acetyl-lysine; with virally co-expressed GCN5 acetyltransferase; inhibition, % at 15.6 µM; hit rate 0.17% among 350,000; AID 651687;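 active = every replicate shows inhibition of at least 40%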
CAL PDZ FP-1 = blocks peptide binding to the human CAL PDZ domain; purified CAL PDZ, TMR-peptide fluorescence polarization, 1 h; inhibition, % at 24.9 µM; hit rate 0.92% among 300,000; Q9HD26;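 active = mean inhibition of at least 30% with at least half of replicates also reaching 30%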
miR-122 sensor = blocks miR-122 activity in Huh7 sensor cells; Huh7 miR-122 Renilla luciferase sensor, 48 h; neutral wells = 0, positive control = 100; activation (reporter increase), % at 12.5 µM; hit rate 0.3% among 340,000; AID 602342;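 active = mean replicate activation score at least 90 and every replicate individually at or above 90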;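 also: higher luciferase means less miR-122 activity so hits act as miR-122 inhibitors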
CFTR F508del cor = correctors of CFTR F508del function in bronchial epithelial cells. AID 720511. hit rate 0.36% among 350,000. CFBE cells, YFP halide quenching; stimulated with forskolin plus potentiator P3; % fluorescence drop versus neutral controls. activity (quench increase), % at 7.58 µM;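 active = mean added fluorescence quench of at least 8% versus neutral control, with both replicates also reaching 8%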;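 also: cells transiently co-express mutant CFTR-F508del with the halide-sensitive YFP; corrector assay measuring rescue of mutant channel to the surface after 24 h compound exposure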
CAL PDZ FP-2 = inhibitors of human CAL PDZ peptide binding | purified CAL PDZ, TMR-peptide fluorescence polarization, 1 h | inhibition, % at 20 µM | hit rate 0.02% among 330,000 | AID 504414;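 active = highest replicate inhibition of at least 40%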
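Test system: tagged CAL PDZ domain / Buffer or medium: sodium phosphate/NaCl buffer pH 7.4 with TCEP, IgG, Thesit / Reagent: TMR-labelled reporter peptide T*-PRC34 bound in PDZ groove / Compound dosing: single point, 20 µM / Schedule: 1 h incubation at room temperature before polarization reading / Technique: fluorescence polarization (mP) / Benchmarks: unlabelled peptide, DMSO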
ARNT TACC3 PPI = disruptors of human ARNT/TACC3 interaction | Q9Y6A5 | inhibition, % at 9.99 µM | AlphaScreen His-ARNT PAS-B/GST-TACC3 binding, luminescence; TACC3 fragment carries E629A point mutation | hit rate 0.66% among 390,000;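 active = mean inhibition of replicates at least 50% and at least half of replicates each reaching 50%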
Hits are given with their value; 0 = inactive; - = not tested or not shown; + = active, no number. Shown are actives, neighbours in structure and some others; about 1.7% of the full set was active somewhere.

SMILES	PGC1a acetyl inh	CAL PDZ FP-1	miR-122 sensor	CFTR F508del cor	CAL PDZ FP-2	ARNT TACC3 PPI
C/C(=N\NC(=O)c1ccc2c(c1)OCO2)c1ccco1	0	49.6	0	0	0	0
O=C(C[C@H]1C[C@H]2c3cc(NC(=O)C4CCC4)ccc3O[C@H]2[C@H](CO)O1)NCc1ccc(-c2ccccc2)cc1	64	-	0	0	-	0
CCS(=O)(=O)Nc1ccc2c(c1)C(=O)N(C)C[C@H](OC)[C@@H](C)CN(C(=O)C1CC1)[C@@H](C)CO2	0	-	-	0	-	0
C=CCCC(=O)Nc1nc(C)c(-c2csc(Nc3cc(OC)ccc3OC)n2)s1	0	0	0	8.8	0	0
COc1ccc(C(=O)N/N=C/c2cccc3cccnc23)cc1	0	0	0	-	0	88
C[C@@H]1CN([C@H](C)CO)C(=O)c2cc(-c3cccnc3)cnc2O[C@H]1CN(C)C(=O)c1cccc(F)c1	0	-	0	0	-	-
C[C@H]1CN([C@@H](C)CO)C(=O)c2cc(NC(=O)Nc3ccccc3)ccc2O[C@@H]1CN(C)C	0	-	0	0	-	0
CNC(=O)c1cc(Nc2nnc(C)c3ccccc23)ccc1OC	0	35.3	0	-	-	0
CCN(CC)CCn1c(=S)[nH]c2ccc(Br)cc2c1=O	0	87	-	0	0	0
O=C(OCC(=O)N1CCOCC1)c1ccccc1O	0	0	0	0	0	0
C[C@H]1CCCCO[C@H](CN(C)C(=O)Nc2ccc(F)cc2)[C@@H](C)CN([C@@H](C)CO)C(=O)c2cc(NS(=O)(=O)c3cccs3)ccc2O1	0	-	0	0	-	0
Cc1cccc(S(=O)(=O)N2C[C@H]3[C@@H](c4ccccc42)[C@H](CO)N3CC2CCCC2)c1	0	-	0	14	-	0
CC(C)CCn1c(N2CCC(C(N)=O)CC2)nc2c1c(=O)[nH]c(=O)n2C	0	42	0	-	-	0
COC(=O)C[C@@H]1CC[C@@H]2[C@H](COc3ccc(NC(=O)c4ccc(C(F)(F)F)cc4)cc3C(=O)N2C)O1	0	-	0	11	-	0
Cn1nnnc1SCC(=O)Nc1nn(-c2ccccc2)nc1C(N)=O	0	55.4	0	0	0	0
O=c1c(Br)c(Br)cnn1-c1ccccc1	-	32	-	0	0	0
CCOc1cc(C)c(C(C)C)cc1S(=O)(=O)NCc1ccccn1	-	-	104	-	0	-
COc1cc(C)c(C(C)C)cc1S(=O)(=O)N1CCN(C)CC1	0	0	149	-	0	0
Cc1ncc(CN2CCN(C3CCCC3)C(CCO)C2)s1 (stereo not given)	-	82	0	0	0	0
CCN(CC)CCn1c(=S)[nH]c2ccccc2c1=O	0	0	0	-	0	0
C[C@@H]1CN([C@@H](C)CO)C(=O)c2cc(NS(C)(=O)=O)ccc2O[C@H]1CN(C)S(=O)(=O)c1ccc(F)cc1	0	-	0	0	-	0
O=C(CCC(=O)N1CCOc2ccc(Cl)cc21)N1CCN(c2ccccn2)CC1	0	-	0	8.3	0	0
Nc1ccc(S(=O)(=O)Nc2cnc3c(Cl)cccc3n2)cc1	-	0	-	0	0	0
CCOC(=O)C(C#N)=C1CCN(Cc2ccccc2)CC1	0	-	0	0	0	0
Cc1c(C(=O)N/N=C/c2ccccn2)nnn1-c1nonc1N	0	-	0	0	0	43
SMILES	PGC1a acetyl inh	CAL PDZ FP-1	miR-122 sensor	CFTR F508del cor	CAL PDZ FP-2	ARNT TACC3 PPI
Cc1c(C(=O)O)cccc1[N+](=O)[O-]	0	0	0	0	0	-
CCCc1cc(=O)oc2c(CN3CCN(C)CC3)c(O)c(Cl)cc12	0	31	0	-	0	0
Cc1noc(C)c1NC(=O)N[C@H]1CC[C@H](CCNC(=O)C2CC2)O[C@H]1CO	0	-	-	0	-	0
O=C(CSc1nnnn1-c1cccc2ccccc12)NC(C(=O)O)(c1ccccc1)c1ccccc1	-	0	-	0	0	0
CCCC(=O)NC(c1cccs1)c1cc(Cl)c2cccnc2c1O (stereo not given)	0	0	0	0	0	0
COc1ccc(Nc2nc(NCCO)nc(N3CCCC3)n2)cc1	-	0	-	0	0	0
COc1ccccc1N/C(=N/S(=O)(=O)c1ccc(C)cc1)c1ccccc1	-	0	135	0	0	0
CCN1C(=O)[C@H]2[C@@H](c3ccc(-c4ccc(Cl)c(Cl)c4)cc3)N3CCCC[C@@]3(C(=O)OC)[C@H]2C1=O	0	34.6	0	0	0	0
Cc1cccc2c1-c1sc(C(=O)N3CCCCC3)cc1CO2	0	-	0	0	0	0
Oc1cc(Cc2ccccc2)cnc1CN1CCCCC1	0	0	0	-	-	0
c1ccc(CN2CCCC3(CCCN(Cc4nc(CC5CC5)no4)C3)C2)cc1 (stereo not given)	0	0	0	0	0	0
O=c1cc[nH]c2c1ccc1c(=O)cc[nH]c12	-	0	-	0	0	73.9
CCNC(=O)[C@H]1[C@H](CO)[C@H]2Cn3c(ccc(-c4cccc(F)c4)c3=O)[C@H]2N1Cc1cc(F)ccc1F	-	-	-	-	-	0
CCOc1ccccc1NC(=S)Nc1ccc2cn[nH]c2c1	0	0	-	0	0	+
COc1ccc(NC(=O)N(C)C[C@@H]2Oc3ccc(NS(=O)(=O)c4ccc(C)cc4)cc3C(=O)N([C@@H](C)CO)C[C@@H]2C)cc1	0	-	0	0	-	-
C[C@@H]1CCCCO[C@H](CN(C)Cc2ccccc2)[C@@H](C)CN([C@@H](C)CO)C(=O)c2cc(NS(C)(=O)=O)ccc2O1	0	-	0	0	-	0
CC=Cc1ccc2n(c1=O)C[C@H]1[C@H](CO)[C@@H](C(=O)NCCC)[C@@H]2N1CC1CCCC1 (mixture of isomers)	-	-	-	-	-	0
O=C(C[C@@H]1CC[C@H](NC(=O)CCN2CCCCC2)[C@H](CO)O1)NCc1ccc(Cl)c(Cl)c1	0	-	0	0	-	0
C[C@H]1CN([C@@H](C)CO)C(=O)Cc2cc(NC(=O)C3CCCCC3)ccc2O[C@H]1CN(C)Cc1ccc(C(=O)O)cc1	0	-	0	0	-	0
CSc1ncc(CN2CCN(CC=C(C)C)C(CCO)C2)cn1 (stereo not given)	-	0	-	0	0	0
CCOC(=O)c1c(C)[nH]c(C(=O)OCc2ccc([N+](=O)[O-])cc2)c1C	0	0	0	0	0	0
COc1ccc(S(=O)(=O)N2CCCCCC2)cc1C(=O)OC(C)C(N)=O (stereo not given)	0	+	0	0	0	0
CCN(CC(=O)NCc1cccs1)CC(=O)Nc1ccc(C(N)=O)cc1	0	-	0	0	0	0
CCCC#Cc1ccc([C@H]2[C@@H](CO)N3CCCCN(S(=O)(=O)c4ccccc4C)C[C@@H]23)cc1	0	-	0	0	-	0
O=C(C[C@@H]1C=C[C@@H](NC(=O)c2ccc3c(c2)OCO3)[C@@H](CO)O1)NCc1ccc(F)cc1	0	-	-	0	-	0
